The results in this text go back to ChEMBL document CHEMBL4130504, “Discovery of new indomethacin-based analogs with potentially selective cyclooxygenase-2 inhibition and observed diminishing to PGE2 activities” (Eur J Med Chem, 2017).

For orientation: IC50 means the concentration that inhibits the measured activity by half.

The test system of series [1] is Rattus norvegicus. Briefly: Ulcerogenicity in albino rat assessed as at 30 umol/kg, po administered daily for 3 successive days in two equal doses at 0 and 12 hrs measured at 6 hrs post last dose by magnifying lens based assay relative to control. The series is classed as toxicity, organism-based. As to conditions: in vivo. A digest of the protocol:
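Male albino rats, 100-120 g, fasted 12 h, six per group. Compound given orally at 30 µmol/kg/day as two equal doses at 0 and 12 h for three days. Controls got 1% gum acacia. Killed 6 h after last dose. Stomach opened along the greater curvature, washed with cold saline and examined under a magnifying lens for hyperemia, hemorrhage, erosion or ulcer. % ulceration = ulcer-bearing animals ×100/group total.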

Series [2] is described as follows: Inhibition of dog kidney microsomal COX assessed as PGE2 level using arachidonic acid as substrate preincubated for 5 to 15 mins followed by substrate addition measured after 40 mins by radio immunoassay. Also noted: species or system Canis lupus familiaris. A digest of the protocol:
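Dog kidney microsomes: tissue homogenized and sonicated in phosphate buffer pH 7.1 with EDTA/PMSF, 100,000g pellet collected. Arachidonic acid added, 40 min at room temperature. Stopped with 1 N HCl, neutralized, PGE2 by radioimmunoassay. COX activity = PGE2 with arachidonic acid minus ethanol vehicle. IC50 from three separate experiments, mean ± SEM.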

Series [3] concerns Rattus norvegicus. Briefly: In vivo inhibition of rat COX-2 assessed as decrease in plasma PGE2 level by EIA relative to control. The series is classed as functional. In a few lines: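 Plasma from heparinized rat blood, spun at 12,000 g for 2 min, then frozen until use. PGE2 measured by competitive enzyme immunoassay with a monoclonal anti-PGE2 antibody at room temperature, read at 405 nm. Expressed as % inhibition ± SEM.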

The next series concerns the target T1, Cyclooxygenase (Rattus norvegicus, UniProt P35355+Q63921).
T1 sequence (P35355 whole entry): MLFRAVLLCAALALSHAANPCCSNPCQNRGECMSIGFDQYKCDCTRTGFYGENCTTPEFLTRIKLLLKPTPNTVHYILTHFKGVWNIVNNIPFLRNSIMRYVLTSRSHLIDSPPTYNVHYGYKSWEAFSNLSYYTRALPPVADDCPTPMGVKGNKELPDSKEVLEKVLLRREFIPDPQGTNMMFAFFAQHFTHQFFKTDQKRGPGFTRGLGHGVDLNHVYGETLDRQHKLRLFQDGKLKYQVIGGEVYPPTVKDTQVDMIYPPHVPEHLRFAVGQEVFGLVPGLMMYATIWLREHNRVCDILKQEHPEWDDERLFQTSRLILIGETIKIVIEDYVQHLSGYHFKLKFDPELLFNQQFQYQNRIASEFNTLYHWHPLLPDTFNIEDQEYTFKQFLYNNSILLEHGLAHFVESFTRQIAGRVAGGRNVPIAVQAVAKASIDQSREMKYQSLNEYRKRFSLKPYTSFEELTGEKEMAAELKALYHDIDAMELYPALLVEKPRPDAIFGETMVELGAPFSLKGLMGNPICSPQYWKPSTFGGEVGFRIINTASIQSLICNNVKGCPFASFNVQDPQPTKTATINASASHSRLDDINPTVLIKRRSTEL
T1 sequence (Q63921 whole entry): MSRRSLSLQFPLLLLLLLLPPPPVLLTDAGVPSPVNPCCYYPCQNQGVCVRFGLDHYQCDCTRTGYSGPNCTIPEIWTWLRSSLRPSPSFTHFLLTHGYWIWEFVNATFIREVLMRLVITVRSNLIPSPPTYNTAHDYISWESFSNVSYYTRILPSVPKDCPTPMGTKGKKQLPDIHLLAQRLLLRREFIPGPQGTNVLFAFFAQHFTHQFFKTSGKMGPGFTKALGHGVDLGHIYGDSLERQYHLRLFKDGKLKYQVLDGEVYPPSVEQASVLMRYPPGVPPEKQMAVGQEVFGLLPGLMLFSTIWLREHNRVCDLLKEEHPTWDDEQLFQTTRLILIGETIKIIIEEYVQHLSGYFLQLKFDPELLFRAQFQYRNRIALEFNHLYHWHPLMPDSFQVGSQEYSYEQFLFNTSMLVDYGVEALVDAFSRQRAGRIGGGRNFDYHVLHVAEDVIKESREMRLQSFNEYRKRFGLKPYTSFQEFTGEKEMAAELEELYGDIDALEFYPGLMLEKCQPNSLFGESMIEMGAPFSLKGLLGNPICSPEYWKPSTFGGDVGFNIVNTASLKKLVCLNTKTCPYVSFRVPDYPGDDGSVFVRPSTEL
Put plainly: Inhibition of rat kidney microsomal COX assessed as PGE2 level using arachidonic acid as substrate preincubated for 5 to 15 mins followed by substrate addition measured after 40 mins by radio immunoassay.

Series [4] deals with Rattus norvegicus. Briefly: Antiinflammatory activity in albino rat assessed as protection against carrageenan-induced paw edema at 10 umol/kg, sc pretreated for 1 hr followed by carrageenan challenge measured after 4 hrs by plethysmometer (reference value: 0%). Type of series: functional. A digest of the protocol:
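Male albino rats, 120-150 g, six per group. Compound in DMSO given subcutaneously at 10 µmol/kg 1 h before subplantar injection of 2% carrageenan in 0.9% saline. Controls got DMSO alone. Paw volume read by plethysmometer right after carrageenan and 4 h later. % protection = (Vc−Vd)×100/Vc from the 0–4 h increase. Mean ± SEM, Student's t-test.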
(In the carrageenan paw model, swelling and tenderness develop within hours.)

Series [5] concerns Rattus norvegicus. Put plainly: Antiinflammatory activity in sc dosed Sprague-Dawley rat assessed as inhibition of cotton pellet-induced granuloma after 7 days. Type of series: functional. In a few lines: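 Adult male Sprague-Dawley rats, 120-140 g, six per group, acclimated one week. Cotton pellets (35 ± 1 mg) soaked with 0.01 mmol compound in chloroform, dried, then loaded with penicillin G/dihydrostreptomycin. Two pellets implanted subcutaneously, one per axilla, under mild anesthesia. Pellets with granuloma removed at day 7, dried 48 h at 60 °C and weighed. ED50 from dose-response at 4, 7, 10 and 15 µmol.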

`COc1ccc2c(c1)c1c(n2C(=O)c2ccc(Cl)cc2)CC(C)(C)CC1=O`: the Activity turned out to be 13.18% with Rattus norvegicus [1] and 79.66% in the series on Rattus norvegicus [4]. Moreover, the IC50 in series [2] turned out to be 80 nM; on Cyclooxygenase, 141 nM. Further, the “inhibition (INH)” value with Rattus norvegicus [3] came to 80.24%. Also, the ED50 in the series with Rattus norvegicus [5] came to 28.27 µmol.

On to `CS(=O)(=O)c1ccc2c(c1)c1c(n2Cc2ccc(Cl)cc2)CCCC1=O`, for which the Activity in the series on Rattus norvegicus [1] is 5.4%; in the series with Rattus norvegicus [4], 83.1%. The results for the concentration for half-maximal inhibition (IC50) (in series [2]; on Cyclooxygenase) were 45 nM and 93 nM, respectively. Further, the “inhibition (INH)” value with Rattus norvegicus [3] stood at 86.39%. In the series on Rattus norvegicus [5], the ED50 was found to be 19.2 µmol.

As to `CS(=O)(=O)c1ccc2c(c1)c1c(n2C(=O)c2ccc(Cl)cc2)CCCC1`, the Activity in the series on Rattus norvegicus [1] came to 12.45%; with Rattus norvegicus [4] it was 80.97%. Besides, the IC50 in series [2] turned out to be 56 nM; on Cyclooxygenase it was 116 nM. Besides, the “inhibition (INH)” value in the series with Rattus norvegicus [3] came out at 83.19%. Also, in the series with Rattus norvegicus [5], the ED50 came to 25.67 µmol.

Turning to `COc1ccc2c(c1)c1c(n2Cc2ccc(Cl)cc2)CC(C)(C)CC1=O`, the Activity with Rattus norvegicus [1] is 11.2%; in the series on Rattus norvegicus [4], 80.36%. Also, the IC50 in series [2] is 77 nM; on Cyclooxygenase, 132 nM. Also, in the series on Rattus norvegicus [3], the “inhibition (INH)” value was found to be 81.16%. Besides, the ED50 in the series on Rattus norvegicus [5] was 17.27 µmol.

For `CS(=O)(=O)c1ccc2c(c1)c1c(n2C(=O)c2ccc(Cl)cc2)CCCC1=O`, the Activity with Rattus norvegicus [1] was 3.28%; with Rattus norvegicus [4] it was 88.06%. Further, the concentration for half-maximal inhibition (IC50) in series [2] was 34 nM; on Cyclooxygenase, 48 nM. Also, the “inhibition (INH)” value with Rattus norvegicus [3] came out at 91.29%. In addition, the ED50 in the series on Rattus norvegicus [5] turned out to be 12.38 µmol.

On to `CS(=O)(=O)c1ccc2c(c1)c1c(n2S(=O)(=O)c2ccc(Cl)cc2)CCCC1=O`, for which the Activity in the series with Rattus norvegicus [1] is reported as 11.29%; in the series on Rattus norvegicus [4], 81.88%. Further, the concentration for half-maximal inhibition (IC50) in series [2] is 53 nM; on Cyclooxygenase, 104 nM. Also, the “inhibition (INH)” value with Rattus norvegicus [3] is on record as 84.11%. Moreover, in the series with Rattus norvegicus [5], the ED50 worked out at 22.33 µmol.

`CS(=O)(=O)c1ccc2c(c1)c1c(n2Cc2ccc(Cl)cc2)CCCC1`: the Activity in the series with Rattus norvegicus [1] is on record as 4.48%; in the series on Rattus norvegicus [4], 87.55%. In addition, the IC50 in series [2] was 39 nM; at Cyclooxygenase it was 56 nM. In addition, the “inhibition (INH)” value in the series with Rattus norvegicus [3] is on record as 89.43%. In addition, the ED50 in the series with Rattus norvegicus [5] is 14.56 µmol.

Turning to `COc1ccc2c(c1)c1c(n2S(=O)(=O)c2ccc(Cl)cc2)CC(C)(C)CC1=O`, the Activity amounted to 20.12% in the series with Rattus norvegicus [1] and 80.67% in the series with Rattus norvegicus [4]. Besides, the IC50 worked out at 61 nM in series [2] and 128 nM on Cyclooxygenase. The “inhibition (INH)” value with Rattus norvegicus [3] is recorded as 82.16%. In the series with Rattus norvegicus [5], the ED50 came to 26.88 µmol.

Consider `CS(=O)(=O)c1ccc2c(c1)c1c(n2S(=O)(=O)c2ccc(Cl)cc2)CCCC1`, for which the Activity was found to be 2.9% in the series on Rattus norvegicus [1] and 85.32% with Rattus norvegicus [4]. Further, the 50% inhibitory concentration (IC50) is 40 nM in series [2] and 79 nM at Cyclooxygenase. Also, the “inhibition (INH)” value in the series on Rattus norvegicus [3] came out at 88.2%. In the series with Rattus norvegicus [5], the ED50 was 18.67 µmol.

`Cc1ccc(-c2cc(C(F)(F)F)nn2-c2ccc(S(N)(=O)=O)cc2)cc1` [CELECOXIB]: the values for the Activity in the series on Rattus norvegicus [1] and in the series with Rattus norvegicus [4] were 2.11% and 96.73%, respectively. Further, the half-inhibitory concentration (IC50) in series [2] was found to be 112 nM. The “inhibition (INH)” value in the series with Rattus norvegicus [3] came out at 77.25%. Moreover, the ED50 in the series on Rattus norvegicus [5] was 86.11 µmol.

Turning to `COc1ccc2c(c1)c(CC(=O)O)c(C)n2C(=O)c1ccc(Cl)cc1` [INDOMETHACIN], the “inhibition (INH)” value in the series with Rattus norvegicus [3] was 98.29%. Also, the ED50 with Rattus norvegicus [5] is 9.568 µmol.
